Active and inactive are the calls of the source. The rule behind the calls is not given here.
Assays:
[1] = molecular target: T1, Tyrosine-protein phosphatase non-receptor type 1 (Homo sapiens) (UniProt P18031); conditions: at 20 µg/mL
T1 sequence (whole entry): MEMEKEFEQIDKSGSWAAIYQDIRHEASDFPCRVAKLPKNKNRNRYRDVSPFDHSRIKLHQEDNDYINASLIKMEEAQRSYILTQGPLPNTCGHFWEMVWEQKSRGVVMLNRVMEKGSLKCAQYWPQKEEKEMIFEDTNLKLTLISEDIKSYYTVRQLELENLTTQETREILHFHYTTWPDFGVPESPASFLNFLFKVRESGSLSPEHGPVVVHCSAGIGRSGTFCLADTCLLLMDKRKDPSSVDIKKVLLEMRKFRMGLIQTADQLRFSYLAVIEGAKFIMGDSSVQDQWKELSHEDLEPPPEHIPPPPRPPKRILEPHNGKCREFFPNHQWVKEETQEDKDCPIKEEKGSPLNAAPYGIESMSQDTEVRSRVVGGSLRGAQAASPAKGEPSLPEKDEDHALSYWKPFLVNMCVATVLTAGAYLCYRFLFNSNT

[2] = molecular target: T1, Tyrosine-protein phosphatase non-receptor type 1 (Homo sapiens); conditions: at 5 µg/mL
[3] = molecular target: T2, Tyrosine-protein phosphatase non-receptor type 1 (Homo sapiens, UniProt P18031); test: Inhibition of human recombinant GST-tagged PTP1B using para-nitrophenyl phosphate as substrate after 2 mins
T2 sequence (P18031 whole entry): T1 sequence (whole entry)

[4] = test system: Mus musculus; test: Antidyslipidemic activity in C57BL/KsJ db/db mouse assessed as reduction of total cholesterol level in blood at 25 mg/kg, po administered for 6 weeks measured on 2nd week (reference value: 3.5 +/- 0.2 mmol/l); type: functional
[5] = test system: Mus musculus; test: Antidyslipidemic activity in C57BL/KsJ db/db mouse assessed as reduction of triglycerides level in blood at 25 mg/kg, po administered for 6 weeks (reference value: 1.05 +/- 0.11 mmol/l); type: functional
[6] = test system: Mus musculus; test: Antidiabetic activity in C57BL/KsJ db/db mouse assessed as reduction of blood glucose level at 25 mg/kg, po administered for 6 weeks measured on 3rd week; type: functional; design: scale not given: the % may be the effect or the level left
In short: (§1)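 C57BL/KsJ db/db mice, 6-8 weeks old, one-week adaptation, n = 10 per group, chow and water ad libitum. Compound suspended in 0.5% CMC-Na with 2% tween-80, given orally once daily for six weeks (about 0.2 mL/20 g). Vehicle-treated db/db model group. Blood glucose read weekly by glucometer.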

[7] = test system: Mus musculus; test: […] activity in C57BL/KsJ db/db mouse assessed as reduction of HbA1c level in blood at 25 mg/kg, po administered for 6 weeks (reference value: 2.65 +/- 0.40%); type: functional; design: scale not given: the % may be the effect or the level left
In short: (§2)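 db/db mice (C57BL/KsJ, 6-8 weeks, n = 10/group) given compound orally once daily for six weeks in 0.5% CMC-Na with 2% tween-80. Vehicle model group; db/dm mice as controls. At the end, overnight fast, then dosing; eyeball blood taken 1 h later into heparin tubes. HbA1c read by reagent kit. GSP measured in plasma by fructosamine method. Mean ± s.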

[8] = test system: Mus musculus; test: Antidyslipidemic activity in C57BL/KsJ db/db mouse assessed as reduction of total cholesterol level in blood at 50 mg/kg, po administered for 6 weeks measured on 2nd week (reference value: 3.5 +/- 0.2 mmol/l); type: functional
[9] = test system: Mus musculus; test: Antidyslipidemic activity in po dosed C57BL/KsJ db/db mouse assessed as reduction of triglycerides level in blood administered for 6 weeks; type: functional, organism-based
[10] = test system: Mus musculus; test: […] activity in C57BL/KsJ db/db mouse assessed as reduction of glycated serum protein level in blood at 50 mg/kg, po administered for 6 weeks (reference value: 1.62 +/- 0.27 mmol/l); type: functional
In short: as §2

[11] = test system: Mus musculus; test: Antidyslipidemic activity in C57BL/KsJ db/db mouse assessed as reduction of triglycerides level in blood at 25 mg/kg, po administered for 6 weeks measured on 2nd week (reference value: 1.08 +/- 0.07 mmol/l); type: functional
[12] = test system: Mus musculus; test: Antidyslipidemic activity in C57BL/KsJ db/db mouse assessed as reduction of triglycerides level in blood at 50 mg/kg, po administered for 6 weeks (reference value: 1.05 +/- 0.11 mmol/l); type: functional
[13] = test system: Mus musculus; test: Antidyslipidemic activity in C57BL/KsJ db/db mouse assessed as reduction of triglycerides level in blood at 50 mg/kg, po administered for 6 weeks measured on 2nd week (reference value: 1.08 +/- 0.07 mmol/l); type: functional
[14] = test system: Mus musculus; test: Antidiabetic activity in C57BL/KsJ db/db mouse assessed as reduction of food and water intake at 25 to 50 mg/kg, po administered for 6 weeks; type: functional, organism-based
In short: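 db/db mice (C57BL/KsJ, 6-8 weeks), n = 10 per group, dosed orally once daily for six weeks as a suspension in 0.5% CMC-Na plus 2% tween-80. Vehicle model group; db/dm mice as non-diabetic controls. Food intake recorded weekly.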

[15] = test system: Mus musculus; test: Toxicity in C57BL/KsJ db/db mouse assessed as change in body weight at 25 to 50 mg/kg, po administered for 6 weeks; type: organism-based; design: dose 25-50 mg/kg, route oral; conditions: in vivo, 1008 h
[16] = test system: Mus musculus; test: Antidyslipidemic activity in C57BL/KsJ db/db mouse assessed as reduction of total cholesterol level in blood at 50 mg/kg, po administered for 6 weeks (reference value: 3.3 +/- 0.5 mmol/l); type: functional
[17] = test system: Mus musculus; test: Antidiabetic activity in C57BL/KsJ db/db mouse assessed as reduction of blood glucose level at 50 mg/kg, po administered for 6 weeks measured on 3rd week; type: functional; design: scale not given: the % may be the effect or the level left
In short: as §1

[18] = test system: Mus musculus; test: […] activity in C57BL/KsJ db/db mouse assessed as reduction of HbA1c level in blood at 50 mg/kg, po administered for 6 weeks (reference value: 2.65 +/- 0.40%); type: functional; design: scale not given: the % may be the effect or the level left
In short: as §2

[19] = test system: Mus musculus; test: Antidyslipidemic activity in C57BL/KsJ db/db mouse assessed as reduction of total cholesterol level in blood at 25 mg/kg, po administered for 6 weeks (reference value: 3.3 +/- 0.5 mmol/l); type: functional
[20] = test system: Mus musculus; test: Toxicity in C57BL/KsJ db/db mouse assessed as mortality at 25 to 50 mg/kg, po administered for 6 weeks; type: organism-based; design: dose 25-50 mg/kg, route oral; conditions: in vivo, 1008 h
[21] = test system: Mus musculus; test: Antidyslipidemic activity in po dosed C57BL/KsJ db/db mouse assessed as reduction of total cholesterol level in blood administered for 6 weeks; type: functional, organism-based
[22] = test system: Mus musculus; test: […] activity in C57BL/KsJ db/db mouse assessed as reduction of glycated serum protein level in blood at 25 mg/kg, po administered for 6 weeks (reference value: 1.62 +/- 0.27 mmol/l); type: functional
In short: as §2

[23] = test system: Mus musculus; test: Antidiabetic activity in C57BL/KsJ db/db mouse assessed as reduction of blood glucose level at 50 mg/kg, po administered for 6 weeks measured on first week; type: functional
In short: as §1

[24] = test system: Mus musculus; test: Antidiabetic activity in C57BL/KsJ db/db mouse assessed as reduction of blood glucose level at 50 mg/kg, po administered for 6 weeks; type: functional
In short: as §1

SMILES | inhibition [1] [%] | inhibition [2] [%] | other results
COc1cc(C(=O)c2c(C)cc(OC)c(OC)c2Br)c(Br)c(Br)c1OC | 48.6 | – | –
COc1cc(C)c(Cc2c(Br)c(Br)c(OC)c(OC)c2Br)c(Br)c1OC | 72.6 | 38.2 | –
CCCCOCc1cc(O)c(O)c(Br)c1Cc1cc(O)c(O)c(Br)c1Br | 64.6 | 27.2 | –
COc1cc(Cc2c(C)cc(OC)c(OC)c2Br)cc(Br)c1OC | 14.5 | – | –
CCCOCc1cc(O)c(O)c(Br)c1Cc1cc(O)c(O)c(Br)c1Br | 86.2 | 55.7 | –
COc1cc(Cc2c(C)cc(OC)c(OC)c2Br)c(Br)c(Br)c1OC | 87.5 | 43.1 | –
COCc1cc(OC)c(OC)c(Br)c1C(=O)c1cc(OC)c(OC)c(Br)c1Br | 61.8 | 17.7 | –
COCc1cc(O)c(O)c(Br)c1Cc1cc(O)c(O)c(Br)c1Br | 51.9 | 25.3 | –
COc1cc(Cc2c(CO)cc(OC)c(OC)c2Br)c(Br)c(Br)c1OC | 74.9 | 29.1 | –
COC(=O)c1cc(OC)c(OC)c(Br)c1C(=O)c1cc(OC)c(OC)c(Br)c1Br | 55.3 | 23.8 | –
Oc1cc(Cc2cc(Br)c(O)c(Br)c2Br)c(Br)c(Br)c1O | – | – | IC50 [3]: 2420 nM
Cc1cc(O)c(O)c(Br)c1Cc1cc(O)c(O)c(Br)c1Br | 53.4 | 32.1 | –
COc1cc(Cc2c(CO)cc(OC)c(OC)c2Br)cc(Br)c1OC | 5.62 | – | –
COc1ccc(C(=O)c2c(C)cc(OC)c(OC)c2Br)cc1OC | 28.9 | – | –
COc1cc(C(=O)c2c(C(=O)O)cc(OC)c(OC)c2Br)c(Br)c(Br)c1OC | 29.9 | – | –
COc1cc(C(=O)c2c(C)cc(OC)c(OC)c2Br)cc(Br)c1OC | 36.7 | – | –
COc1cc(C2OCc3cc(OC)c(OC)c(Br)c32)c(Br)c(Br)c1OC (configuration not stated) | 11.4 | – | –
CC(C)COCc1cc(O)c(O)c(Br)c1Cc1cc(O)c(O)c(Br)c1Br | 96.2 | 48.3 | Activity [4]: 7.7 mmol/L; Activity [5]: 1.41 mmol/L; Activity [6]: 32.7%; Activity [7]: 3.24%; Activity [8]: 7.8 mmol/L; Activity [9]: Dose-dependent effect; Activity [10]: 3 mmol/L; Activity [11]: 1.16 mmol/L; Activity [12]: 1.48 mmol/L; Activity [13]: 1.35 mmol/L; Activity [14]: Active; Activity [15]: Toxic; Activity [16]: 9.1 mmol/L; Activity [17]: 36.4%; Activity [18]: 3.03%; Activity [19]: 8.5 mmol/L; Activity [20]: Non-toxic; Activity [21]: Dose-dependent effect; Activity [22]: 3.29 mmol/L
CN(CCOc1ccc(CC2SC(=O)NC2=O)cc1)c1ccccn1 (configuration not stated) [ROSIGLITAZONE] | – | – | Activity [8]: 6.5 mmol/L; Activity [10]: 2.6 mmol/L; Activity [23]: 8.9 mmol/L; Activity [12]: 1.29 mmol/L; Activity [13]: 1.06 mmol/L; Activity [16]: 7.7 mmol/L; Activity [18]: 2.56%; Activity [24]: 8 mmol/L
CCOCc1cc(O)c(O)c(Br)c1Cc1cc(O)c(O)c(Br)c1 | 50.6 | 17.3 | –
COc1cc(C2OC(=O)c3cc(OC)c(OC)c(Br)c32)c(Br)c(Br)c1OC (configuration not stated) | 10.6 | – | –
COc1c(Br)c(C)c(Cc2c(Br)c(Br)c(OC)c(OC)c2Br)c(Br)c1OC | 75.3 | 40.1 | –
CCOCc1cc(OC)c(OC)c(Br)c1C(=O)c1cc(OC)c(OC)c(Br)c1Br | 73.8 | 17.6 | –
